Bioassay records deposited in PubChem BioAssay by several laboratories.
Thrombin inh: thrombin (human) inhibition; P00734; inhibition, % at 5 µM; alpha-thrombin, Boc-VPR-AMC fluorogenic substrate cleavage; hit rate 0.26% among 220,000;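 active = inhibition at or above 40%; inactive = inhibition below 40%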;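 also: 0% = enzyme with no compound and 100% = wells without enzyme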
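System: human alpha-thrombin protein; Compound dosing: one concentration per compound, 5 µM, with 0.2% DMSO; Timing: reaction at room temperature; Technique: AMC fluorescence, 355/460 nm; Controls: enzyme without compound as high, wells lacking enzyme as low.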
FXIIa inh: blocks human coagulation factor XIIa protease activity; P00748; hit rate 0.3% among 220,000; inhibition, % at 5 µM; purified FXIIa, Boc-QGR-AMC fluorogenic substrate, 2 h; in the data active = inhibition above about 40%;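 also: 0% = enzyme with no compound and 100% = blank without enzyme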
Calpain2 inh: inhibitors of pig calpain II | purified calpain II, fluorogenic peptide substrate, 30 min | inhibition, % at 16 µM | hit rate 0.37% among 220,000;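 active = inhibition above about 50%, limit read from the data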
hK5 inh: inhibitors of human kallikrein 5 | recombinant hK5, fluorogenic AMC substrate cleavage | inhibition, % at 5 µM | hit rate 0.59% among 210,000 | AID 873;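 active = inhibition of 40% or more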;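 also: 0% = enzyme controls without compound and 100% = no-enzyme blanks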
Target sequence (Q9Y337 67-293 limits assumed): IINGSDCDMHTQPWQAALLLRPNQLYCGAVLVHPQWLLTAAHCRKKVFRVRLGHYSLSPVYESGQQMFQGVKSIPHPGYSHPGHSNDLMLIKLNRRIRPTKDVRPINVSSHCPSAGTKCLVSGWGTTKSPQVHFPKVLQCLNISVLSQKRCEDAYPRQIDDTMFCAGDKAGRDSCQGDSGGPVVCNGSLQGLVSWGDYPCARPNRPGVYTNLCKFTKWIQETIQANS
FXIa inh: factor XIa (human) inhibition. P03951. purified FXIa, Boc-Glu-Ala-Arg-AMC fluorogenic substrate. inhibition, % at 5 µM. hit rate 0.14% among 220,000;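 active = inhibition of at least 40%; inactive = inhibition below 40%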;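 also: fluorescence of freed AMC excited at 355 nm; 0% = enzyme without compound and 100% = no enzyme blank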
Active calls of the source: *. Hits are enriched below; roughly 1.4% of the tested compounds scored in any of these assays.

Screening COc1cccc(/C=N/NC(=O)CNC(=O)c2ccc(S(=O)(=O)N3CCCC3)cc2)c1OC returned Thrombin inh -32, FXIIa inh 5, Calpain2 inh -61, hK5 inh -6 and FXIa inh -9.
For CCSc1nnc(NC(=O)c2ccco2)s1 the results were Thrombin inh 44*, FXIIa inh -1, Calpain2 inh 18, hK5 inh 33 and FXIa inh 9.
For CCOC(=O)c1sc(NC(=O)/C=C/c2cnn(C)c2C)c(C(=O)OCC)c1C the results were Thrombin inh 47*, FXIIa inh 6, Calpain2 inh -181, hK5 inh 9 and FXIa inh 0.
For c1cnn(-c2cncc(-n3cccn3)n2)c1 the results were Thrombin inh -2, FXIIa inh 14, Calpain2 inh 20 and FXIa inh 0.
CC12CCC(C(=O)N3CCN(c4ccccc4)CC3)(CC1=O)C2(C)C (centres undefined) was read as Thrombin inh 8, FXIIa inh 2, Calpain2 inh 8, hK5 inh 54* and FXIa inh 5.
Screening Cc1c(Cl)cccc1NC(=O)Cc1ccc([N+](=O)[O-])cc1 returned Thrombin inh 96*, FXIIa inh 9, Calpain2 inh -38, hK5 inh 3 and FXIa inh -3.
O=C(NN=C1CCCC1)c1ccccc1OCc1ccc(Cl)cc1 was read as Thrombin inh 33, FXIIa inh 28, Calpain2 inh 6, hK5 inh 38 and FXIa inh 52*.
Cc1ccc(-c2[nH]nc3c2C(c2ccoc2)C(C#N)=C(N)O3)cc1C (centres undefined) was read as Thrombin inh -2, FXIIa inh -3, Calpain2 inh 3, hK5 inh 62* and FXIa inh -5.
CCc1ccc2nc(NC(=O)Cn3cnc4ccccc4c3=O)sc2c1 was read as Thrombin inh 6, FXIIa inh 11, Calpain2 inh 72*, hK5 inh 8 and FXIa inh -3.
For COc1ccc(OC)c(NC(=O)C2CCCN(S(=O)(=O)c3cccc4cccnc34)C2)c1 (centres undefined) the results were Thrombin inh 23, FXIIa inh 14, Calpain2 inh -10, hK5 inh 57* and FXIa inh 15.
Screening O=C(CSc1ncccn1)Nc1ccc2c(c1)CCC2 returned Thrombin inh -6, FXIIa inh 7, Calpain2 inh -1, hK5 inh 0 and FXIa inh -1.
For COc1cc2nc(=S)n3[nH]c(COc4ccccc4C)nc3c2cc1OC the results were Thrombin inh 17, FXIIa inh 19, Calpain2 inh -24, hK5 inh 45* and FXIa inh 12.
Screening C/C(=N\NS(=O)(=O)c1ccc(Cl)c([N+](=O)[O-])c1)c1cc2ccccc2o1 returned Thrombin inh -1, FXIIa inh 1, Calpain2 inh -20, hK5 inh 1 and FXIa inh -7.
CCc1nnc(NC(=O)CCC(=O)N2CCN(C3CCCCC3)CC2)s1 was read as Thrombin inh -1, FXIIa inh 15, Calpain2 inh -28, hK5 inh 3 and FXIa inh 8.
`CCn1c(C)cs/c1=N\C(=S)Nc1ccccc1C` gave Thrombin inh 2, FXIIa inh 7, Calpain2 inh 20, hK5 inh -18 and FXIa inh 5.
For Cc1ccc(OCC(=O)NC(=S)Nc2ccc(Br)cn2)cc1C the results were Thrombin inh -6, FXIIa inh 8, Calpain2 inh -12, hK5 inh 3 and FXIa inh 0.
O=C(c1ccco1)N(Cc1cccc([N+](=O)[O-])c1)c1ccc(Br)cc1 was read as Thrombin inh -3, FXIIa inh 6, Calpain2 inh 52* and FXIa inh 2.
O=C(Cn1c(-c2cscn2)nc2ccccc21)Nc1ccccc1F was read as Thrombin inh 32, FXIIa inh 22, Calpain2 inh -6, hK5 inh 42* and FXIa inh 8.
`N#Cc1c(NC(=O)C2CC(c3ccccc3O)=NO2)sc2c1CCC2` (centres undefined) gave Thrombin inh -3, FXIIa inh 4, Calpain2 inh 10, hK5 inh -10 and FXIa inh 4.
For COc1cc(/C=C2/C(=O)NN(c3cccc(C)c3)C2=O)ccc1OC(=O)c1ccco1 the results were Thrombin inh 6, FXIIa inh 12, Calpain2 inh -12, hK5 inh 60* and FXIa inh 19.
For CC(=O)Nc1nc(C)c(CCC2OCCO2)c(=O)[nH]1 the results were Thrombin inh 2, FXIIa inh 6, Calpain2 inh 11, hK5 inh 1 and FXIa inh 3.
`CC(C)CC(=O)NC(=S)Nc1ccccc1N1CCCC1` gave Thrombin inh -7, FXIIa inh -1, Calpain2 inh 27, hK5 inh 26 and FXIa inh -16.
For COc1ccc(CNC(=O)COC(=O)/C=C/c2cccc(Br)c2)cc1OC the results were Thrombin inh 1, FXIIa inh 7, Calpain2 inh 5, hK5 inh 3 and FXIa inh -1.
`COC(=O)CSc1nnc(-c2ccccc2OC)n1-c1ccc(C)cc1` gave Thrombin inh 46*, FXIIa inh 30, Calpain2 inh 10, hK5 inh 43* and FXIa inh 7.
For Cc1ccc(-c2csc(NC(=S)NC(=O)c3ccco3)n2)cc1 the results were Thrombin inh 2, FXIIa inh 18, Calpain2 inh 57*, hK5 inh -5 and FXIa inh 10.
`COc1cc(C(=O)Nc2ccc(-n3cnnn3)c(C)c2)cc(OC)c1OC` gave Thrombin inh 1, FXIIa inh 8, Calpain2 inh 6, hK5 inh -5 and FXIa inh -5.
`CC(=O)c1ccc(NC(=O)C2C3C=CC(C3=C(c3ccccc3)c3ccccc3)C2C(=O)O)cc1` (centres undefined) gave Thrombin inh -16, FXIIa inh 6, Calpain2 inh -75, hK5 inh 3 and FXIa inh -5.
Screening CCOC(=O)N1CCN(C(=O)c2ccc(NC(=O)CC)cc2)CC1 returned Thrombin inh -6, FXIIa inh -1, Calpain2 inh 2, hK5 inh -8 and FXIa inh -4.
`COc1ccc(C2C(C(C)=O)=C(O)C(=O)N2c2nccs2)cc1OC` (centres undefined) gave Thrombin inh 23, FXIIa inh 50*, Calpain2 inh 20, hK5 inh 57* and FXIa inh 11.
CC(C)[C@H](NC(=O)[C@H](CCCN=C(N)N)NC(=O)NC(Cc1ccccc1)C(=O)O)C(=O)NC(C=O)CCCN=C(N)N (some centres undefined) was read as Thrombin inh 7, FXIIa inh 47*, Calpain2 inh 51*, hK5 inh 32 and FXIa inh 43*.
Screening O=C1c2cccnc2C(Nc2ccc(F)c(Cl)c2)N1Cc1cccs1 (centres undefined) returned Thrombin inh 14, FXIIa inh 14, Calpain2 inh 35, hK5 inh 23 and FXIa inh 11.
